Compounds with a hit are over-represented: about 9.8% of the library has one in this group of screens.
Calpain2 inh – calpain II (pig) inhibition; purified calpain II, fluorogenic peptide substrate, 30 min; inhibition, % at 16 µM; actives 0.37% (n = 220,000); AID 1236;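 active = inhibition above about 50%, limit read from the data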
WT yeast gro inh – growth inhibition of WT yeast, mitochondrial fusion screen; mitochondrial fusion phenotypic screen, WT strain; inhibition, % at 10 µM; actives 2.1% (n = 190,000); AID 1362; in the data active = inhibition above about 58%; tested in S. cerevisiae
PMI act – increases human mannose-6-phosphate isomerase activity; P34949; purified human PMI, coupled resazurin fluorescence, 20 min; active compounds read high; 1 = vehicle control, 0 substrate-free wells; activation factor at 20 µM; actives 0.005% (n = 190,000);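 active = activation factor of 2 or more at 20 µM, relative to plate controls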
Target sequence (P34949 whole entry, looked up): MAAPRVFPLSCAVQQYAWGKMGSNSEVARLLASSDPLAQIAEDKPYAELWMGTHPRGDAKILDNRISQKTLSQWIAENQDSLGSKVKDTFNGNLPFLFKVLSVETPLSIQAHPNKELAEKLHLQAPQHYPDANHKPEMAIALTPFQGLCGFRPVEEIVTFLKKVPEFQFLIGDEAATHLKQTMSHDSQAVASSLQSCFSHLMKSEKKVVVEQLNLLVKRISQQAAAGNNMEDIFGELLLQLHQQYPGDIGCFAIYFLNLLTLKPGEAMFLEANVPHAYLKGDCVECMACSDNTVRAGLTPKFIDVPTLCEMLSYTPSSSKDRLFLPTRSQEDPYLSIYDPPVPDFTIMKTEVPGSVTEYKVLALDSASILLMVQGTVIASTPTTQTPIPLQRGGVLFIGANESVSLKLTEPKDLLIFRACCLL
Lmaj promast – inhibitors of Leishmania major promastigote growth; AID 1063; inhibition, % at 10 µM; actives 9% (n = 200,000); Leishmania major promastigotes, resazurin fluorescence viability; in the data active = inhibition above about 50%;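 also: promastigotes grown with compound for 44 hours at 28 °C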
PMI act hi M6P – activators of human phosphomannose isomerase at near-saturating mannose 6-phosphate; AID 1216; activation factor at 20 µM; coupled PMI enzyme assay, resazurin fluorescence, 20 min; active compounds read high; 1 = untreated enzyme, 0 = substrate-free blank; actives 0.34% (n = 190,000); P34949;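 active = activation factor of 2 or more at 20 µM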
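Technique: Diaphorase-driven resazurin-to-resorufin fluorescence, excitation 544, emission 590 nm | Assay system: Human PMI in coupled enzyme assay | Times: Enzyme reaction with compound 20 min at room temperature | Medium: HEPES-buffered pH 7.4 with magnesium and detergent | Reagent: Mannose-6-phosphate 1.0 mM (near-saturating) plus 0.22 mM NADP+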
Rad51 HR inh – blocks human Rad51 in homologous recombination | Q06609 | hRad51 DNA strand exchange, fluorescence dequenching | inhibition, % at 10 µM | actives 0.085% (n = 200,000);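 active = inhibition above 40% at the single screening dose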;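 also: 0% = DMSO control wells and 100% = blanks with heterologous ssDNA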
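Test system – preformed human Rad51 ssDNA filaments · Reagent – Donor/quencher-labelled 47-bp dsDNA substrate · Incubation – 37 °C 15-min filament assembly, 30-min compound preincubation, 15-min exchange · Signal – FRET fluorescence dequenching, excitation 485 nm, emission 520 nm · Read-out – percent inhibition from fluorescence, normalised to plate control and blank means · Benchmarks – plate control and blank wells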
* = called active by the depositor; i = inactive; · = no result shown.

SMILES	Calpain2 inh	WT yeast gro inh	PMI act	Lmaj promast	PMI act hi M6P	Rad51 HR inh
CCOC(=O)C1CCN(c2ncnc3c2oc2ccc(Cl)cc23)CC1	-53	62	0.9	-4	0.8	-6
Cc1sc2nc(CN3CCOCC3)nc(NCCc3ccccc3)c2c1C	-2	25	1	27	1	2
CCOC(=O)C1CCCN(Cc2ccc(O)c(OC)c2)C1 (stereo not drawn)	7	18	1.1	-2	1.1	3
CCOC(=O)C(CCCOc1ccc(C(C)CC)cc1)C(=O)OCC (stereo not drawn)	3	17	1	-2	1	0
COC(=O)N/N=C/c1ccc(OS(=O)(=O)c2ccc(C)cc2)c(OC)c1	-10	-7	0.9	20	1	6
Cc1ccccc1-c1noc(-c2ccccc2C(=O)NCC2CCCO2)n1 (stereo not drawn)	27	·	·	·	·	-5
CCC(CC)NC(=O)Nc1ccc(C)cc1	26	·	·	·	·	·
O=C(CCN1C(=O)C2C3CCC(C3)C2C1=O)Nc1ccc(Br)cc1 (stereo not drawn)	7	3	1	60*	1	6
O=C(Nc1nccs1)C1Cc2ccccc2CN1S(=O)(=O)c1ccc(F)cc1 (stereo not drawn)	18	-2	1	66*	1	2
CCN(c1cccc(C)c1)S(=O)(=O)c1ccc2c(c1)CCN2C(C)=O	-4	-31	0.9	94*	0.9	4
COc1cc(OC)c2c3c(c(C4CCCCC4)nc2c1)CCC3	·	·	·	·	·	5
CCN(CC)S(=O)(=O)c1cc(NC(=O)C(C)Nc2ccccc2N2CCOCC2)ccc1C (stereo not drawn)	27	11	1.1	71*	1	-2
COc1ccccc1/C=C/C=N/n1c(-c2ccc(Cl)cc2)n[nH]c1=S	13	·	·	·	·	-14
O=C(COc1ccc2ccccc2c1CN1CCOCC1)N1CCc2ccccc21	12	7	1	60*	1	-8
N#Cc1ccccc1Cn1c(=O)n(CCC(=O)NCc2ccco2)c(=O)c2ccccc21	-6	5	1.1	19	1.1	·
COc1ccc(NC(=O)c2cccs2)cc1OC	8	15	0.9	-1	0.9	-6
NC(=O)COc1ccccc1/C=C1/SC(=O)N(CC(=O)N2CCc3ccccc3C2)C1=O	-14	-11	0.9	95*	0.9	·
Cc1c(/C=N/NC(=O)c2cccs2)c2ccccc2n1Cc1ccccc1Cl	-131	·	·	·	·	-4
CCCCCC(=O)Nc1cc(N(C)C)nc2ccccc12	·	64*	1	27	1	7
CCOC(=O)C1=C(C)NC(C)=C(C(=O)OC)C1c1cccc(Cl)c1Cl (stereo not drawn)	-28	64*	0.8	13	0.8	-4
CCOC(=O)c1[nH]c(CO)c(C(=O)OCC)c1C	-12	·	·	·	·	0
CCN1C(c2ccccc2)C(C)C(=O)C(C)C1c1ccccc1 (stereo not drawn)	-13	81*	0.9	0	1	0
CCN(CC)S(=O)(=O)c1ccc(-c2nnc(SCC(=O)N3c4ccccc4CC3C)o2)cc1 (stereo not drawn)	-19	13	1.1	-1	1.2	8
CCc1nnc(NC(=O)c2ccc(S(=O)(=O)N3CCCc4ccccc43)cc2)o1	-101	70*	1.1	99*	1.1	3
CCCC(O)(CCC)C(=O)NN(C(=O)CCl)c1ccccc1	-5	-8	1.1	52*	1.1	·
SMILES	Calpain2 inh	WT yeast gro inh	PMI act	Lmaj promast	PMI act hi M6P	Rad51 HR inh
COc1ccc(CCN2C(=O)c3[nH]nc(-c4ccccc4O)c3C2c2ccccc2)cc1OC (stereo not drawn)	-18	-3	0.9	60*	0.9	-11
O=C(/C=C/c1ccccc1Cl)N1CCN(c2ncccn2)CC1	16	-7	1	59*	1	-8
Cc1no[n+]([O-])c1COc1cccc(/C=C2\N=C(c3ccccc3)OC2=O)c1	7	20	1.1	64*	1.1	-4
Cc1ccc(-c2noc(CSc3nnc(Cc4ccccc4)n3-c3ccc(Cl)cc3)n2)cc1	14	53	0.8	20	0.8	-3
COc1cc(C(=O)Oc2ccccc2/C=N/NC(=O)c2ccc(C)cc2)cc(OC)c1OC	0	9	1	76*	1.1	-5
CCCN1CCN(CCCNC(=O)c2cc3c(=O)n(C)c4ccccc4c3n2C)CC1	-48	-1	1	15	1	-4
CCN1CCCC1Cn1cnc2c([nH]c3ccc(OC)cc32)c1=O (stereo not drawn)	-99	·	·	·	·	4
Cc1ccc(C)c(NC(=O)c2cc(-c3cccnc3)nc3ccccc23)c1	-27	-12	0.9	8	1	-7
CSc1ccc(C2C(C#N)=C(N)N(c3ccccc3)C3=C2C(=O)CCC3)cc1 (stereo not drawn)	-66	15	0.6	74*	0.7	-4
O=C(NC1(C(=O)NC2CCCCC2)CCCCC1)c1ccccn1	-43	4	0.9	-3	1	8
Cc1cc(NC(=O)C2CCCCC2)nc2c1c(=O)oc1ccccc12	28	81*	1	13	1.1	·
COC(=O)/C=C1/S/C(=N/N=C/c2ccc(N(C)C)cc2)NC1=O	-34	2	0.9	-3	1	-83
FC(F)(F)c1nnc(-c2ccccc2)nc1Sc1ccc(Cl)cc1	-5	16	0.8	31	0.8	2
C(=N\Nc1nc(N2CCCC2)nc(N2CCCC2)n1)/c1ccccc1OCc1ccccc1	-3	5	0.9	4	0.9	9
CCOC(=O)c1ccc2c(c1)nc(SCc1cn3ccsc3n1)n2CC	26	28	1	99*	1	4
COc1ccccc1OCCOCCOc1ccc(C)cc1Br	19	29	0.9	33	1	·
CCc1n[nH]c(=S)n1/N=C/c1ccc(N(C)c2ccccc2)cc1	40	72*	0.9	29	1	·
Cc1ccc(/C=N\NC(=O)C2COc3cc4ccccc4cc3O2)o1 (stereo not drawn)	8	7	0.9	0	1	10
COc1ccc(OC(C)C(=O)NCCC2=CCCCC2)cc1 (stereo not drawn)	7	3	1	10	0.9	-8
NNC(=O)c1ccc(Cn2cc(Cl)cn2)cc1	-3	-8	1	-8	1	4
CC(OC(=O)c1cccc(N2C(=O)c3ccccc3C2=O)c1)C(=O)Nc1ccc(N(C)C)cc1 (stereo not drawn)	26	13	0.9	56*	0.9	-3
Cc1[nH]n(-c2ccccc2)c(=O)c1N=Nc1nccs1	20	22	1.1	96*	1.2	-2
COc1cc2c(-c3ccc(O)cc3)nc3c(c(C)nn3-c3ccccc3)c2cc1OC	-138	10	0.9	63*	0.9	16
CCOc1ccc(C(=O)N2CCCC(c3nc(-c4cccs4)no3)C2)cc1 (stereo not drawn)	11	·	·	·	·	12
Cc1cc(C(=O)c2ccc(C(C)(C)C)cc2)c(NC(=O)CCl)s1	18	55	0.9	96*	1	·
